Measured values taken from ChEMBL document CHEMBL1140055, “Mixed-lineage kinase 1 and mixed-lineage kinase 3 subtype-selective dihydronaphthyl[3,4-a]pyrrolo[3,4-c]carbazole-5-ones: optimization, mixed-lineage kinase 1 crystallography, and oral in vivo activity in 1-methyl-4-phenyltetrahydropyridine models” (J Med Chem, 2008).
Active and inactive are the calls of the source. The rule behind the calls is not given here.

Legend:
[1] = target: T1, Mitogen-activated protein kinase kinase kinase 11 (Homo sapiens, UniProt Q16584); test: Inhibition of GST-fused human MLK3 at 1 uM
Method in brief: (§1)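 Baculovirus-expressed GST fusions of human MLK1 or MLK3 kinase domain (50 ng MLK1, 100 ng MLK3), myelin basic protein substrate at 500 µg/mL.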
Target sequence in this assay (Q16584 whole entry, looked up, the tested form may be a part): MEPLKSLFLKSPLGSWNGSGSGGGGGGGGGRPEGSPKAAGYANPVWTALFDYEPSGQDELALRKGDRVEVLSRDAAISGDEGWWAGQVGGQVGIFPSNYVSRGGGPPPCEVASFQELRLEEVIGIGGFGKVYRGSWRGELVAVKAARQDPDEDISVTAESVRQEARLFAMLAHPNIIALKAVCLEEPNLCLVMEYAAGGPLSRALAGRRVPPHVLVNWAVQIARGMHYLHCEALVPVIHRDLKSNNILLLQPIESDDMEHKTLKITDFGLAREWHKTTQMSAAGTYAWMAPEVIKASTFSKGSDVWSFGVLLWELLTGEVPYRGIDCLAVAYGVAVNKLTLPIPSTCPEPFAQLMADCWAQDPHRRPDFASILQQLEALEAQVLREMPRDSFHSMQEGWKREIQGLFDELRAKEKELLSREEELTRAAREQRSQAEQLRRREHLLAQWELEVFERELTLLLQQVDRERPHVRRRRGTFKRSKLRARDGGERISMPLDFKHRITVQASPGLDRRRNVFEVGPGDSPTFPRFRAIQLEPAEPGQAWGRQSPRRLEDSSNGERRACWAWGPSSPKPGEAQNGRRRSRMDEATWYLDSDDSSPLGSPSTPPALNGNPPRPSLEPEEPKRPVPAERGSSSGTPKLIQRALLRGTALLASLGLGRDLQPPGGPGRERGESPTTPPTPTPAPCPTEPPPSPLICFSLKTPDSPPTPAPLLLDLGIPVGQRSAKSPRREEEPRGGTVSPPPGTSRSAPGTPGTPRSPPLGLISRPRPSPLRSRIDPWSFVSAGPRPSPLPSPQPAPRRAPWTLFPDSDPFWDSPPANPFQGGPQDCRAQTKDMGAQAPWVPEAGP

[2] = target: T2, Mitogen-activated protein kinase kinase kinase 9 (Homo sapiens, UniProt P80192); test: Inhibition of GST-fused human MLK1 at 1 uM; method in brief: as §1
Target sequence in this assay (P80192 whole entry, looked up, the tested form may be a part): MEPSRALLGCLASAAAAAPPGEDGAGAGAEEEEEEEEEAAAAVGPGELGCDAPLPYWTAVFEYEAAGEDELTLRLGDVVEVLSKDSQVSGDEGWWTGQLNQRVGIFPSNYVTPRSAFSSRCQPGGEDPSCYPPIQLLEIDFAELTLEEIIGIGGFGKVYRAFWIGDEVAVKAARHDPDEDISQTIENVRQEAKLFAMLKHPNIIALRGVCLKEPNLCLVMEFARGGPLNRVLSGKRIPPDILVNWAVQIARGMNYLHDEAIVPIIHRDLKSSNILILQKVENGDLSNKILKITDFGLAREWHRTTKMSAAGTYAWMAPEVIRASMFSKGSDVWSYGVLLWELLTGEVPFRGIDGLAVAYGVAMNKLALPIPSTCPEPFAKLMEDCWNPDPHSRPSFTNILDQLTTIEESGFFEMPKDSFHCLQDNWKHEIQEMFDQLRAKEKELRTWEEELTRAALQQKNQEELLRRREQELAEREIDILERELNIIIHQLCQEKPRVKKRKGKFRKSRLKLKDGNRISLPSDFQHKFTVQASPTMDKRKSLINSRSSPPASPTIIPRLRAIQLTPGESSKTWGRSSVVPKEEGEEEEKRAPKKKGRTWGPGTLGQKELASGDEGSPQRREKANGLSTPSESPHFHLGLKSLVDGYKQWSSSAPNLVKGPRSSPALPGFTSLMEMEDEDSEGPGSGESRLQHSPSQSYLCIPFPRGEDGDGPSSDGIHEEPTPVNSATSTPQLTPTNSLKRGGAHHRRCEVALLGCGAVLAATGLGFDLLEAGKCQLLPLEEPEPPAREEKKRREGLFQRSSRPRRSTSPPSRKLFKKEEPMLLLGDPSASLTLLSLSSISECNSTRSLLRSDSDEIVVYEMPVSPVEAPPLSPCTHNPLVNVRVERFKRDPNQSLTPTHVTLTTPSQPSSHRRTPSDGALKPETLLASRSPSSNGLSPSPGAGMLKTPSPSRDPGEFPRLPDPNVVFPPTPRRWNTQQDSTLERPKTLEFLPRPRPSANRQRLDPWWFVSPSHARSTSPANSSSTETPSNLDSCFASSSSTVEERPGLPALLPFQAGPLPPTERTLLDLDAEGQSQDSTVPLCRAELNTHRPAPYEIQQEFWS

[3] = target: T2, Mitogen-activated protein kinase kinase kinase 9; test: Inhibition of GST-fused human MLK1 expressed in CHO cells assessed as MKK4 phosphorylation; format: cell-based
Method in brief: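 CHO cells transfected with MLK1 plus dominant-negative MKK4 cDNA; phospho-MKK4 quantified by ELISA; IC50 derived.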
Target sequence in this assay (P80192 whole entry, the tested form may be a part): as the sequence (P80192 whole entry, looked up, the tested form may be a part) above

[4] = target: T1, Mitogen-activated protein kinase kinase kinase 11; test: Inhibition of GST-fused human MLK3
Method in brief: (§2)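 GST fusions of human MLK kinase domains from baculovirus (50 ng MLK1_KD, 150 ng MLK2_KD/LZ, 100 ng MLK3_KD), substrate 500 µg/mL myelin basic protein. Buffer 20 mM Hepes pH 7.2, 5 mM EGTA, 15 mM MgCl2, 1 mM DTT, 25 mM β-glycerophosphate, 0.1% BSA, 2% DMSO.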
Target sequence in this assay (Q16584 whole entry, the tested form may be a part): as the sequence (Q16584 whole entry, looked up, the tested form may be a part) above

[5] = target: T2, Mitogen-activated protein kinase kinase kinase 9; test: Inhibition of GST-fused human MLK1; method in brief: as §2
Target sequence in this assay (P80192 whole entry, the tested form may be a part): as the sequence (P80192 whole entry, looked up, the tested form may be a part) above

[6] = target: Vascular endothelial growth factor receptor 3 (Homo sapiens, UniProt P35916); test: Inhibition of human VEGFR3 expressed in baculovirus insect cell system
[7] = target: Serine/threonine-protein kinase Chk1/2 (Homo sapiens, UniProt O96017+O14757); test: Inhibition of human CHK1/2 expressed in baculovirus insect cell system
[8] = Oral bioavailability in Sprague-Dawley rat at 5 mg/kg; format: ADME, organism-based; conditions: in vivo
Method in brief: (§3)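 Rat PK: iv dose into lateral tail vein in 3% DMSO/30% solutol/67% PBS; oral gavage in 50% Tween 80/40% propylene carbonate/10% propylene glycol, rats fasted overnight before oral dosing. Serial tail-vein blood at seven times over 6 h into heparinized tubes. Plasma protein-precipitated with acetonitrile, analysed with internal standard by LC-MS/MS. Bioavailability from iv versus po AUCs.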

[9] = target: Mitogen-activated protein kinase 14 (Homo sapiens, UniProt Q16539); test: Inhibition of human P38alpha expressed in baculovirus insect cell system
[10] = Volume of distribution in Sprague-Dawley rat at 1 mg/kg, iv; format: ADME, organism-based; design: dose 1 mg/kg, route intravenous; conditions: in vivo; method in brief: as §3
[11] = target: T3, Dual specificity mitogen-activated protein kinase kinase 4 (Homo sapiens, UniProt P45985); test: Inhibition of human MKK4/7 expressed in baculovirus insect cell system
T3 sequence (P45985 whole entry): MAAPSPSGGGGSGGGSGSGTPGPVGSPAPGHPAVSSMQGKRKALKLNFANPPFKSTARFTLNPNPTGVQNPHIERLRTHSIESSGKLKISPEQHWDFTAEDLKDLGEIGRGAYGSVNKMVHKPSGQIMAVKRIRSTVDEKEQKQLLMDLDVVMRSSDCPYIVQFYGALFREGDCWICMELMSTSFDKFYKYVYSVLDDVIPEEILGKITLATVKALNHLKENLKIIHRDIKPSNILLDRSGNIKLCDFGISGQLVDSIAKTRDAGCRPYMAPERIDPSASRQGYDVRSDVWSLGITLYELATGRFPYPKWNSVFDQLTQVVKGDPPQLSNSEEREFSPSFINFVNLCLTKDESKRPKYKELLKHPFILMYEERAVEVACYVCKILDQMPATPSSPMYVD

[12] = target: High affinity nerve growth factor receptor (Homo sapiens, UniProt P04629); test: Inhibition of human TrkA expressed in baculovirus insect cell system
[13] = Half life in Sprague-Dawley rat at 5 mg/kg, po; format: ADME, organism-based; design: dose 5 mg/kg, route oral; conditions: in vivo; method in brief: as §3
[14] = target: Mitogen-activated protein kinase kinase kinase 10 (Homo sapiens, UniProt Q02779); test: Inhibition of human MLK2 expressed in baculovirus insect cell system
Method in brief: as §2, with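 “DMSO. […] 15 min at 37 °C, TCA precipitation, scintillation counting. IC50 by variable-slope sigmoidal fit, average of duplicates within 20%.” for “DMSO.”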

[15] = target: Tyrosine-protein kinase Fyn (Homo sapiens, UniProt P06241); test: Inhibition of human Fyn kinase expressed in baculovirus insect cell system
Protein kinase C (PKC) = test: Inhibition of human PKC expressed in baculovirus insect cell system
[16] = target: Vascular endothelial growth factor receptor 2 (Homo sapiens, UniProt P35968); test: Inhibition of human VEGFR2 expressed in baculovirus insect cell system
Sequence of Vascular endothelial growth factor receptor 2 (P35968 whole entry): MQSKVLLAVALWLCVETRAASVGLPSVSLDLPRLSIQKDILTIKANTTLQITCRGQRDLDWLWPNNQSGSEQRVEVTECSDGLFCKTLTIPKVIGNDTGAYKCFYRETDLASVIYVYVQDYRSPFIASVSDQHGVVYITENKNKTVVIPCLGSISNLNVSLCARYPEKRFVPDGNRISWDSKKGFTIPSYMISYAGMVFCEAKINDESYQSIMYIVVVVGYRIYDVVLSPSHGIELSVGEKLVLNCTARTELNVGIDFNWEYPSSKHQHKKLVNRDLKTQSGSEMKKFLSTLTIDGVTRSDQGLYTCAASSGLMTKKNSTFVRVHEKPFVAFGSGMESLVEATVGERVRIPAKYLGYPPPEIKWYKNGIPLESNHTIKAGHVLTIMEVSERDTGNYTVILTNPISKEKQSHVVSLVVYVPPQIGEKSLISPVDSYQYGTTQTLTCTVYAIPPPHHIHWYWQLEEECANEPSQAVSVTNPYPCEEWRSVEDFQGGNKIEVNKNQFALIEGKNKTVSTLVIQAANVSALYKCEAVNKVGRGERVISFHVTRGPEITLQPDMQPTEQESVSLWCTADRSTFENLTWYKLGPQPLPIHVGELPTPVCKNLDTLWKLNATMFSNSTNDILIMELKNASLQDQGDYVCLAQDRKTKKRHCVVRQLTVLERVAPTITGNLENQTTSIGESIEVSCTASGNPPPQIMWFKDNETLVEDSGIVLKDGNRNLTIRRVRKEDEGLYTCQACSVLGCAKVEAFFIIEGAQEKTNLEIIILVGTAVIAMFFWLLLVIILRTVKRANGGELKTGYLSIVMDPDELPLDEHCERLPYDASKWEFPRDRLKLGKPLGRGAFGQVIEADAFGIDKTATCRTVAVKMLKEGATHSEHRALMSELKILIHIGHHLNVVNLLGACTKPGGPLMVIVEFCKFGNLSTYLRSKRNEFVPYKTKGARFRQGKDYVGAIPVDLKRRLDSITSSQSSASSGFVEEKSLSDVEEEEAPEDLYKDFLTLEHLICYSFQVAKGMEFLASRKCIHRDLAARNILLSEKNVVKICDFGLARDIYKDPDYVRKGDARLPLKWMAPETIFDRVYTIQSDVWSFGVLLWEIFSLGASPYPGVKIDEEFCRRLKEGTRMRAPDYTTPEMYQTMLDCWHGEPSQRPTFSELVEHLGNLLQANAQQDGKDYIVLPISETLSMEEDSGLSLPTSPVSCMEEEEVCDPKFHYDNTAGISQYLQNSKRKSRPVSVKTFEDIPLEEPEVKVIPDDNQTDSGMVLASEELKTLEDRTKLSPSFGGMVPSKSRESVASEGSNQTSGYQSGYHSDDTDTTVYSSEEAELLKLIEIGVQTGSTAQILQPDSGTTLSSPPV

[17] = target: Fibroblast growth factor receptor 1 (Homo sapiens, UniProt P11362); test: Inhibition of human FGFR1 expressed in baculovirus insect cell system
[18] = AUC in Sprague-Dawley rat at 5 mg/kg, po; format: ADME, organism-based; design: dose 5 mg/kg, route oral; conditions: plasma
Method in brief: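 Rats were fasted overnight, then dosed by oral gavage in 50% Tween 80, 40% propylene carbonate and 10% propylene glycol. Serial heparinized blood samples were taken from the lateral tail vein at seven times over 6 h. Plasma was deproteinized with acetonitrile and analysed for drug against an internal standard by LC-MS/MS.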

[19] = AUC in Sprague-Dawley rat at 1 mg/kg, iv; format: ADME, organism-based; design: dose 1 mg/kg, route intravenous; conditions: plasma
Method in brief: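 Single intravenous dose into the lateral tail vein in 3% DMSO, 30% solutol and 67% phosphate-buffered saline. Serial heparinized blood samples were taken from the lateral tail vein at seven times over 6 h. Plasma was separated by centrifugation, deproteinized with acetonitrile and analysed for drug against an internal standard by LC-MS/MS.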

[20] = target: c-Jun N-terminal kinase, JNK (Homo sapiens, UniProt P45983+P53779+P45984); test: Inhibition of human JNK expressed in baculovirus insect cell system
[21] = Half life in Sprague-Dawley rat at 1 mg/kg, iv; format: ADME, organism-based; design: dose 1 mg/kg, route intravenous; conditions: in vivo; method in brief: as §3
[22] = Inhibition of human IRK expressed in baculovirus insect cell system
[23] = Clearance in Sprague-Dawley rat at 1 mg/kg, iv; format: ADME, organism-based; design: dose 1 mg/kg, route intravenous; conditions: in vivo; method in brief: as §3
Cyclin-dependent kinase = test: Inhibition of human CDK expressed in baculovirus insect cell system
Mus musculus [24] = test: Neuroprotective activity against MPTP-induced loss of striatal dopamine markers in po dosed mouse administered twice daily; format: functional, organism-based
Method in brief: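 Mouse MPTP neurotoxicity: low dose 20 mg/kg sc, assessing striatal DA terminals by GBR-12935 binding; high dose 40 mg/kg sc, assessing striatal DA markers and substantia nigra cell bodies by TH immunoreactivity. Test compounds given orally, q.d. or b.i.d.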

SH-SY5Y = test: Neuroprotective activity against human SH-SY5Y cells assessed as inhibition of MPP+-induced cell death; format: functional, cell-based
[25] = Cmax in Sprague-Dawley rat at 5 mg/kg, po; format: ADME, organism-based; design: dose 5 mg/kg, route oral; conditions: in vivo; method in brief: as §3
Mus musculus [26] = test: Inhibition of MPTP-induced increase in pMKK4 levels in mouse at 6.7 mg/kg, po administered 2 hrs before MPTP challenge followed by 40 mg/kg, sc 2 hrs after MPTP challenge; format: functional; design: Activity: scale not given: the % may be the effect or the level left
Method in brief: (§4)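 Mice dosed orally at 6.7 mg/kg 2 h before and 2 h after MPTP (40 mg/kg sc). Substantia nigra dissected 2 h after second dose; pMKK4 measured by immunoblot against treated and control groups. Plasma drug levels taken 2 h after dosing (4 h post-MPTP).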

[27] = target: Vascular endothelial growth factor receptor 1 (Homo sapiens, UniProt P17948); test: Inhibition of human VEGFR1 expressed in baculovirus insect cell system
Sequence of Vascular endothelial growth factor receptor 1 (P17948 whole entry): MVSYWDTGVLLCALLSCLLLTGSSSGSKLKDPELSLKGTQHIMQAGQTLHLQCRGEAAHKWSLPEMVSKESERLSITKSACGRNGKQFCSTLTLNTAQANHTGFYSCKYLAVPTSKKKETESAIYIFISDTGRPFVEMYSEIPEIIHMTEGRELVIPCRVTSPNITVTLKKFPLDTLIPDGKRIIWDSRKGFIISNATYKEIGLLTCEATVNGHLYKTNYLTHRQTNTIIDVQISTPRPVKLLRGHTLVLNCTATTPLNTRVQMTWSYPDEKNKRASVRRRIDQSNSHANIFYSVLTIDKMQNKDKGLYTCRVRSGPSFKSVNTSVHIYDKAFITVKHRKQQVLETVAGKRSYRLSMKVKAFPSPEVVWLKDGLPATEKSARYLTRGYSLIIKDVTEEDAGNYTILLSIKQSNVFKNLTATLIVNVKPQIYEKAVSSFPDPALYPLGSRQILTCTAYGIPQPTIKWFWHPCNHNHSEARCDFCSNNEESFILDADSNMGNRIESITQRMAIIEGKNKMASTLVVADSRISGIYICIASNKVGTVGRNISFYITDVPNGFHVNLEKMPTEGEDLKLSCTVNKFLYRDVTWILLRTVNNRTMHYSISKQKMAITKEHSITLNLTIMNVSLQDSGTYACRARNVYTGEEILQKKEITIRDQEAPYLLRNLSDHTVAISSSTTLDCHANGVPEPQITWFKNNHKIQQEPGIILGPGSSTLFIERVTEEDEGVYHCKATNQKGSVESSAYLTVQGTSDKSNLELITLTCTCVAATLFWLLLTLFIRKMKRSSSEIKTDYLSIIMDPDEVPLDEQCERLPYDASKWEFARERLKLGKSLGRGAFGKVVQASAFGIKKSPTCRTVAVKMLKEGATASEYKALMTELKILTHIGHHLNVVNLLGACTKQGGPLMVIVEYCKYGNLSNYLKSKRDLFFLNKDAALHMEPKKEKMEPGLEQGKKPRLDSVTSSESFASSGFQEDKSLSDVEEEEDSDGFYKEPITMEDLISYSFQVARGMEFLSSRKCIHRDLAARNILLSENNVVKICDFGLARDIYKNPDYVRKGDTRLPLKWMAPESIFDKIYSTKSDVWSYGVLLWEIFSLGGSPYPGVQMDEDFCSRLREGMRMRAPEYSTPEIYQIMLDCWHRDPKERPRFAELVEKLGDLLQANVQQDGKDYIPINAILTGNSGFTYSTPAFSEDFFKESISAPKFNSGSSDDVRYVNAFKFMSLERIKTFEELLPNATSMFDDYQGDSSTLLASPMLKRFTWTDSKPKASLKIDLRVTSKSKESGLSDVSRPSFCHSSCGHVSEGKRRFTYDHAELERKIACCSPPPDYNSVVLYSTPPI

[28] = Plasma concentration in mouse at 6.7 mg/kg, po administered 2 hrs before MPTP challenge followed by 40 mg/kg, sc 2 hrs after MPTP challenge; format: ADME, organism-based; conditions: other: po followed by sc; method in brief: as §4
[29] = Metabolic stability in rat liver S9 fraction after 2 hrs in presence of NADPH; format: ADME, subcellular; conditions: read-out: Stability
Method in brief: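 Incubated 2 h in rat liver S9 preparation with NADPH; percent parent remaining reported.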

For COCCOc1ccc2c(c1)CCc1c-2c2c(c3c4ccccc4n(CCO)c13)CNC2=O, the inhibition [1] was 40% and the inhibition [2] was 52%.
N#CCOc1ccc2c(c1)CCc1c-2c2c(c3c4ccccc4n(CCO)c13)CNC2=O gave an inhibition [1] of 8% and an inhibition [2] of 30%.
With CC(C)Oc1ccc2c(c1)CCc1c-2c2c(c3c1[nH]c1ccccc13)CNC2=O the IC50 [3] was 196 nM, the IC50 [4] was 159 nM and the IC50 [5] was 66 nM.
With COc1ccc2c(c1)CCc1c-2c2c(c3c4ccccc4n(CCCO)c13)CNC2=O the IC50 [4] was 87 nM and the IC50 [5] was 101 nM.
For O=C1NCc2c1c1c(c3[nH]c4ccccc4c23)CCc2cc(O)ccc2-1, the inhibition [1] was 0% and the inhibition [2] was 9%.
Molecule O=C1NCc2c1c1c(c3c2c2ccccc2n3CCO)CCc2cc(OC3CCCC3)ccc2-1 has an inhibition [1] of 32%, an IC50 [3] of 345 nM and an IC50 [5] of 49 nM.
Work on O=C1NCc2c1c1c(c3c2c2ccccc2n3CCO)CCc2cc(O)ccc2-1 yielded an inhibition [1] of 30% and an inhibition [2] of 32%.
Work on O=C1NCc2c1c1c(c3c2c2ccccc2n3CCO)CCc2cc(OCCO)ccc2-1 yielded an inhibition [1] of 46%.
In the case of CC(C)Oc1ccc2c(c1)CCc1c-2c2c(c3c4ccccc4n(CCO)c13)CNC2=O, the IC50 [6] is reported as 2460 nM, the IC50 [7] is reported as > 10000 nM and the bioavailability [8] is reported as 37%. The IC50 [9] was > 10000 nM, the Vd [10] was 2 L/kg and the IC50 [11] was > 3000 nM. The IC50 [12] was 1050 nM, the half-life [13] was 66 min and the IC50 [3] was 33 nM. The IC50 [14] was 1860 nM, the IC50 [15] was 1190 nM and the IC50 (Protein kinase C (PKC)) was > 6000 nM. The IC50 [16] was 3380 nM, the IC50 [17] was > 10000 nM and the IC50 [4] was 65 nM. It also gave an AUC [18] of 1070 ng·h/mL, an AUC [19] of 579 ng·h/mL and an IC50 [5] of 26 nM. For the same molecule, the IC50 [20] was > 30000 nM, the half-life [21] was 48 min and the IC50 [22] was > 10000 nM. The clearance [23] was 28 mL/min/kg, the IC50 (Cyclin-dependent kinase) was > 10000 nM and the Activity (Mus musculus [24]) was “Active”. For the same molecule, the IC50 (SH-SY5Y) was 43 nM, the Cmax [25] was 339 ng/mL and the Activity (Mus musculus [26]) was 64%. For the same molecule, the IC50 [27] was > 10000 nM, the concentration at 2 h [28] was 580 nM and the remaining at 2 h [29] was 44%.
